{"source": "ChEMBL document CHEMBL1649328", "about": "“Assessment of pandemic and seasonal influenza A (H1N1) virus susceptibility to neuraminidase inhibitors in three enzyme activity inhibition assays” (Antimicrob Agents Chemother, 2010)", "key": {"Influenza A virus [1]": {"test_system": "Influenza A virus", "assay": "Antiviral activity against influenza A (A/Singapore/57/2009 (H1N1)) virus harboring neuraminidase H275Y mutant after 30 mins by MUNANA substrate based fluorometric assay", "format": "functional, organism-based", "in_short": "(§1)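 Fluorometric NA inhibition with MUNANA (100 μM final). Titrated virus in NA-Star buffer (26 mM MES, 4 mM CaCl2, pH 6.0) was preincubated with ten half-log inhibitor dilutions (0.03–1,000 nM final) for 30 min at 37°C, then with substrate for 30 min at 37°C. The reaction was stopped with 0.1 M glycine in 25% ethanol, pH 10.7, and 4-methylumbelliferone was read at ex 365/em 450 nm. IC50 came from a Vmax·[1−x/(K+x)] fit, mean of ≥3 experiments.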"}, "Influenza A virus [2]": {"test_system": "Influenza A virus", "assay": "Ratio of IC50 for influenza A (A/Montana/02/2009 (H1N1)) virus harboring neuraminidase H275Y mutant to IC50 for influenza A (A/Washington/29/2009 (H1N1)) virus expressing wild type enzyme by fetuin substrate based colorimetric assay", "format": "functional"}, "Influenza A virus [3]": {"test_system": "Influenza A virus", "assay": "Antiviral activity against influenza A (A/Montana/02/2009 (H1N1)) virus harboring neuraminidase H275Y mutant after 16 to 18 hrs by fetuin substrate based colorimetric assay", "format": "functional, organism-based", "in_short": "(§2)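 Colorimetric NA inhibition with fetuin substrate. Virus was diluted in NA-Star buffer (26 mM MES, 4 mM CaCl2, pH 6.0) to give OD549 of 0.4–0.8 after 18 h. It was preincubated with ten half-log inhibitor dilutions (0.03–1,000 nM final) for 1 h at 37°C, then with fetuin (5.5 mg/ml final) for 16–18 h at 37°C. Released sialic acid was read at 549 nm after periodate/TBA reaction and butanol extraction. IC50 came from a Vmax·[1−x/(K+x)] fit, mean of ≥2 experiments.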"}, "Influenza A virus [4]": {"test_system": "Influenza A virus", "assay": "Ratio of IC50 for influenza A (A/Osaka/180/2009 (H1N1)) virus harboring neuraminidase H275Y mutant to IC50 for influenza A (A/Washington/29/2009 (H1N1)) virus expressing wild type enzyme by MUNANA substrate based fluorometric assay", "format": "functional"}, "Influenza A virus [5]": {"test_system": "Influenza A virus", "assay": "Antiviral activity against influenza A (A/Osaka/180/2009 (H1N1)) virus harboring neuraminidase H275Y mutant after 30 mins by MUNANA substrate based fluorometric assay", "format": "functional, organism-based", "in_short": "as §1"}, "Influenza A virus [6]": {"test_system": "Influenza A virus", "assay": "Ratio of IC50 for influenza A (A/Singapore/57/2009 (H1N1)) virus harboring neuraminidase H275Y mutant to IC50 for influenza A (A/Washington/29/2009 (H1N1)) virus expressing wild type enzyme by NA-star substrate based chemiluminescent assay", "format": "functional", "in_short": "(§3)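 Chemiluminescent NA inhibition in MES 26 mM/CaCl2 4 mM buffer, pH 6.0. […] Luminescence read for 0.1 s. IC50 from the fit y = Vmax·{1 − [x/(K + x)]}, mean of ≥3 experiments. Ratio is the H275Y variant IC50 over the pandemic wild-type reference IC50.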"}, "Influenza A virus [7]": {"test_system": "Influenza A virus", "assay": "Ratio of IC50 for influenza A (A/Osaka/180/2009 (H1N1)) virus harboring neuraminidase H275Y mutant to IC50 for influenza A (A/Washington/29/2009 (H1N1)) virus expressing wild type enzyme by NA-star substrate based chemiluminescent assay", "format": "functional"}, "Influenza A virus [8]": {"test_system": "Influenza A virus", "assay": "Ratio of IC50 for influenza A (A/North Carolina/01/2009 (H1N1)) virus harboring neuraminidase H275Y mutant to IC50 for influenza A (A/Washington/29/2009 (H1N1)) virus expressing wild type enzyme by fetuin substrate based colorimetric assay", "format": "functional"}, "Influenza A virus [9]": {"test_system": "Influenza A virus", "assay": "Ratio of IC50 for influenza A (A/North Carolina/02/2009 (H1N1)) virus harboring neuraminidase H275Y mutant to IC50 for influenza A (A/Washington/10/2008 (H1N1)) virus expressing wild type enzyme by fetuin substrate based colorimetric assay", "format": "functional"}, "Influenza A virus [10]": {"test_system": "Influenza A virus", "assay": "Ratio of IC50 for influenza A (A/Montana/02/2009 (H1N1)) virus harboring neuraminidase H275Y mutant to IC50 for influenza A (A/Washington/29/2009 (H1N1)) virus expressing wild type enzyme by MUNANA substrate based fluorometric assay", "format": "functional"}, "Influenza A virus [11]": {"test_system": "Influenza A virus", "assay": "Ratio of IC50 for influenza A (A/Singapore/91/2009 (H1N1))virus harboring neuraminidase H275Y mutant to IC50 for influenza A (A/Washington/29/2009 (H1N1)) virus expressing wild type enzyme by MUNANA substrate based fluorometric assay", "format": "functional", "in_short": "(§4)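 Fluorometric NA inhibition in MES/CaCl2 buffer, pH 6.0. Virus preincubated 30 min at 37°C with ten half-log inhibitor dilutions (0.03–1,000 nM final), then MUNANA (100 μM final) added for 30 min at 37°C. Stopped with 0.1 M glycine in 25% ethanol, pH 10.7. Read at ex 365/em 450 nm. IC50 curve-fitted, mean of ≥3 experiments. Ratio is variant IC50 over wild-type reference IC50.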"}, "Influenza A virus [12]": {"test_system": "Influenza A virus", "assay": "Antiviral activity against influenza A (A/Montana/02/2009 (H1N1)) virus harboring neuraminidase H275Y mutant after 30 mins by NA-star substrate based chemiluminescent assay", "format": "functional, organism-based", "in_short": "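Titrated virus in NA-Star buffer (26 mM MES, 4 mM CaCl2, pH 6.0) was preincubated with ten half-log inhibitor dilutions (0.03–1,000 nM final) for 30 min at 37°C, then with substrate for 30 min at room temperature. Accelerator solution was added and luminescence read for 0.1 s. IC50 came from a Vmax·[1−x/(K+x)] fit, mean of ≥3 experiments.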"}, "Influenza A virus [13]": {"test_system": "Influenza A virus", "assay": "Antiviral activity against influenza A (A/North Carolina/01/2009 (H1N1)) virus harboring neuraminidase H275Y mutant after 30 mins by MUNANA substrate based fluorometric assay", "format": "functional, organism-based", "in_short": "as §1"}, "Influenza A virus [14]": {"test_system": "Influenza A virus", "assay": "Ratio of IC50 for influenza A (A/North Carolina/01/2009 (H1N1)) virus harboring neuraminidase H275Y mutant to IC50 for influenza A (A/Washington/29/2009 (H1N1)) virus expressing wild type enzyme by NA-star substrate based chemiluminescent assay", "format": "functional"}, "Influenza A virus [15]": {"test_system": "Influenza A virus", "assay": "Antiviral activity against influenza A (A/Osaka/180/2009 (H1N1)) virus harboring neuraminidase H275Y mutant after 16 to 18 hrs by fetuin substrate based colorimetric assay", "format": "functional, organism-based", "in_short": "as §2"}, "Influenza A virus [16]": {"test_system": "Influenza A virus", "assay": "Ratio of IC50 for influenza A (A/Washington/29/2009 (H1N1)) virus harboring neuraminidase H275Y mutant to IC50 for influenza A (A/Washington/29/2009 (H1N1)) virus expressing wild type enzyme by MUNANA substrate based fluorometric assay", "format": "functional", "in_short": "as §4"}, "Influenza A virus [17]": {"test_system": "Influenza A virus", "assay": "Ratio of IC50 for influenza A (A/New York/18/2009 (H1N1)) virus harboring neuraminidase H275Y mutant to IC50 for influenza A (A/Washington/10/2008 (H1N1)) virus expressing wild type enzyme by MUNANA substrate based fluorometric assay", "format": "functional"}, "Influenza A virus [18]": {"test_system": "Influenza A virus", "assay": "Antiviral activity against influenza A (A/North Carolina/01/2009 (H1N1)) virus harboring neuraminidase H275Y mutant after 16 to 18 hrs by fetuin substrate based colorimetric assay", "format": "functional, organism-based", "in_short": "as §2"}, "Influenza A virus [19]": {"test_system": "Influenza A virus", "assay": "Ratio of IC50 for influenza A (A/Singapore/91/2009 (H1N1)) virus harboring neuraminidase H275Y mutant to IC50 for influenza A (A/Washington/29/2009 (H1N1)) virus expressing wild type enzyme by NA-star substrate based chemiluminescent assay", "format": "functional", "in_short": "as §3"}}, "data": [{"smiles": "C/C=C\\[C@@H]1C[C@H](C(=O)O)N[C@H]1[C@@H](NC(C)=O)[C@](C)(CCC)OC", "values": [{"measurement": "IC50", "setting": "Influenza A virus [1]", "result": 1.39, "unit": "nM"}, {"measurement": "Ratio IC50", "setting": "Influenza A virus [2]", "result": 2}, {"measurement": "IC50", "setting": "Influenza A virus [3]", "result": 1.89, "unit": "nM"}, {"measurement": "Ratio IC50", "setting": "Influenza A virus [4]", "result": 5}, {"measurement": "IC50", "setting": "Influenza A virus [5]", "result": 2.44, "unit": "nM"}, {"measurement": "Ratio IC50", "setting": "Influenza A virus [6]", "result": 3}, {"measurement": "Ratio IC50", "setting": "Influenza A virus [7]", "result": 3}, {"measurement": "Ratio IC50", "setting": "Influenza A virus [8]", "result": 2}, {"measurement": "Ratio IC50", "setting": "Influenza A virus [9]", "result": 1}, {"measurement": "Ratio IC50", "setting": "Influenza A virus [10]", "result": 5}, {"measurement": "Ratio IC50", "setting": "Influenza A virus [11]", "result": 1}, {"measurement": "IC50", "setting": "Influenza A virus [12]", "result": 1, "unit": "nM"}, {"measurement": "IC50", "setting": "Influenza A virus [13]", "result": 1.93, "unit": "nM"}, {"measurement": "Ratio IC50", "setting": "Influenza A virus [14]", "result": 5}, {"measurement": "IC50", "setting": "Influenza A virus [15]", "result": 4.08, "unit": "nM"}, {"measurement": "Ratio IC50", "setting": "Influenza A virus [16]", "result": 3}, {"measurement": "Ratio IC50", "setting": "Influenza A virus [17]", "result": 1}, {"measurement": "IC50", "setting": "Influenza A virus [18]", "result": 2.32, "unit": "nM"}, {"measurement": "Ratio IC50", "setting": "Influenza A virus [19]", "result": 1}]}, {"smiles": "CCC(CC)[C@H](NC(C)=O)[C@@H]1[C@H](O)[C@@H](C(=O)O)C[C@H]1NC(=N)N", "note": "[PERAMIVIR ANHYDROUS]", "values": [{"measurement": "IC50", "setting": "Influenza A virus [1]", "result": 122, "unit": "nM"}, {"measurement": "Ratio IC50", "setting": "Influenza A virus [2]", "result": 111}, {"measurement": "IC50", "setting": "Influenza A virus [3]", "result": 83.4, "unit": "nM"}, {"measurement": "Ratio IC50", "setting": "Influenza A virus [4]", "result": 488}, {"measurement": "IC50", "setting": "Influenza A virus [5]", "result": 97.6, "unit": "nM"}, {"measurement": "Ratio IC50", "setting": "Influenza A virus [6]", "result": 84}, {"measurement": "Ratio IC50", "setting": "Influenza A virus [7]", "result": 93}, {"measurement": "Ratio IC50", "setting": "Influenza A virus [8]", "result": 140}, {"measurement": "Ratio IC50", "setting": "Influenza A virus [9]", "result": 1}, {"measurement": "Ratio IC50", "setting": "Influenza A virus [10]", "result": 1095}, {"measurement": "Ratio IC50", "setting": "Influenza A virus [11]", "result": 1}, {"measurement": "IC50", "setting": "Influenza A virus [12]", "result": 15, "unit": "nM"}, {"measurement": "IC50", "setting": "Influenza A virus [13]", "result": 150, "unit": "nM"}, {"measurement": "Ratio IC50", "setting": "Influenza A virus [14]", "result": 125}, {"measurement": "IC50", "setting": "Influenza A virus [15]", "result": 195, "unit": "nM"}, {"measurement": "Ratio IC50", "setting": "Influenza A virus [16]", "result": 751}, {"measurement": "Ratio IC50", "setting": "Influenza A virus [17]", "result": 1}, {"measurement": "IC50", "setting": "Influenza A virus [18]", "result": 105, "unit": "nM"}, {"measurement": "Ratio IC50", "setting": "Influenza A virus [19]", "result": 1}]}]}
